The source of these data is ChEMBL document CHEMBL1759944, “Structure-activity relationship of 2,4,5-trioxoimidazolidines as inhibitors of thymidine phosphorylase” (Eur J Med Chem, 2011).

Structures can show the parent of a compound that is named as a salt.

In one assay the target is Thymidine phosphorylase (Escherichia coli K-12, UniProt P07650). Kind of assay: Inhibition of Escherichia coli Thymidine phosphorylase by spectrophotometry.
Chain of Thymidine phosphorylase (P07650 whole entry): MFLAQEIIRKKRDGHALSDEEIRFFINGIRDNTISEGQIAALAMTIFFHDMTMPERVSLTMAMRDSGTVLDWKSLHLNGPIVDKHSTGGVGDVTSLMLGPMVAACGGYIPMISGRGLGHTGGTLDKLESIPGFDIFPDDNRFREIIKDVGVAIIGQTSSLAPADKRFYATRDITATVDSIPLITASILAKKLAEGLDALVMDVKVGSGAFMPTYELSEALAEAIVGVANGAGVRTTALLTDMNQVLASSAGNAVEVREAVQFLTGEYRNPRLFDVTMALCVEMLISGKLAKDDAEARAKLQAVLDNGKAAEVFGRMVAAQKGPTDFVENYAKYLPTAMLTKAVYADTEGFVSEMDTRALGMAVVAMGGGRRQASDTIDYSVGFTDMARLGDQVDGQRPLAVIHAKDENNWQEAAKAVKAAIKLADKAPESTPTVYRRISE
Conditions: not given; call rule not given here
An outline of the steps: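 E. coli TP (0.22 units) added to start a 1 ml reaction containing […] and inhibitor in 0.1 M potassium phosphate, pH 7.4. Loss of thymidine absorbance followed at 265 nm, 25 °C, in a thermostatted cuvette. IC50 obtained from inhibition curves by enzyme kinetics analysis.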
For `O=C(O)CN1C(=O)C(=O)N(Cc2cccc(Cl)c2)C1=O`, the IC50 result is listed as “Active”.

The assay is the same for the next values; noted with them: read-out: IC50.
Regarding `O=C1NC(=O)N(Cc2ccccc2)C1=O`, the IC50 came out at 115 µM. For the compound `Cc1ccccc1CN1C(=O)NC(=O)C1=O`, the IC50 was 128 µM. For `O=C1NC(=O)N(Cc2cccc(Cl)c2)C1=O`, the IC50 worked out at 117 µM.

As to `O=C1NC(=O)N(CCc2ccccc2)C1=O`, the IC50 was found to be 103 µM. Take `CCOC(=O)CN1C(=O)C(=O)N(Cc2ccccc2)C1=O`: the IC50 is 342 µM.

Consider `CCOC(=O)CN1C(=O)C(=O)N(Cc2ccccc2C)C1=O`, for which the IC50 stood at 303 µM.

Regarding `CCOC(=O)CN1C(=O)C(=O)N(Cc2cccc(Cl)c2)C1=O`, the IC50 was 292 µM. For the compound `CCOC(=O)CN1C(=O)C(=O)N(CCc2ccccc2)C1=O`, the IC50 is 357 µM. In the case of `NC(=O)CCN1C(=O)C(=O)N(Cc2ccccc2)C1=O`, the IC50 was found to be 106 µM.

For `Cc1ccccc1CN1C(=O)C(=O)N(CCC(N)=O)C1=O`, the 50% inhibitory concentration (IC50) worked out at 88 µM. `NC(=O)CCN1C(=O)C(=O)N(Cc2cccc(Cl)c2)C1=O`: the IC50 stood at 66 µM. For `NC(=O)CCN1C(=O)C(=O)N(CCc2ccccc2)C1=O`, the IC50 was 40 µM. On to `O=C(O)CN1C(=O)C(=O)N(Cc2ccccc2)C1=O`, for which the 50% inhibitory concentration (IC50) is 264 µM. Consider `Cc1ccccc1CN1C(=O)C(=O)N(CC(=O)O)C1=O`, for which the half-maximal inhibitory concentration (IC50) came to 236 µM. For the compound `O=C(O)CN1C(=O)C(=O)N(CCc2ccccc2)C1=O`, the IC50 amounted to 85 µM. For the compound `N=C1CCCN1Cc1[nH]c(=O)[nH]c(=O)c1Cl` [TIPIRACIL HYDROCHLORIDE], the IC50 was 0.036 µM.

One may read the IC50 as the point on the concentration scale where inhibition reaches its midpoint.
